In brackets after ≈: the same amount, converted by molar mass. Activity calls are given as the source filed them. The rule behind the calls is not given here.
Assays:
[1] = biological target: DNA gyrase (Staphylococcus aureus) (UniProt P0A0K8+P20831); test: Inhibition of Staphylococcus aureus DNA gyrase assessed as inhibition of DNA supercoiling; assay type: protein-complex assay
[2] = Cytotoxicity against mouse RAW264.7 cells assessed as inhibition of cell growth at 50 uM after 72 hrs by MTT assay; assay type: cell-based
How it was run: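 RAW 264.7 mouse macrophages exposed to compound at 50 µM for 72 h. Viability read by MTT conversion to formazan, reported as percent inhibition.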

[3] = tested on: Mycobacterium tuberculosis; test: Antimicrobial activity against Mycobacterium tuberculosis H37Rv ATCC 27294 after 28 days by alamar blue assay; assay type: functional; conditions: H37Rv ATCC 27294, 672 h
Escherichia coli = test: Inhibition of Escherichia coli DNA gyrase assessed as inhibition of DNA supercoiling
[4] = tested on: Mycobacterium tuberculosis; test: Inhibition of Mycobacterium tuberculosis DNA topoisomerase 1 assessed as DNA relaxation at 50 uM
[5] = biological target: DNA gyrase (Pseudomonas aeruginosa) (UniProt P48372+Q9I7C2); test: Inhibition of Pseudomonas aeruginosa DNA gyrase assessed as inhibition of DNA supercoiling; assay type: protein-complex assay
[6] = biological target: DNA gyrase subunit A/DNA gyrase subunit B (Mycobacterium tuberculosis (strain ATCC 25618 / H37Rv), UniProt P9WG45+P9WG47); test: Inhibition of Mycobacterium tuberculosis DNA gyrase assessed as inhibition of DNA supercoiling after 30 mins by electrophoresis
Sequence of DNA gyrase subunit A/DNA gyrase subunit B (P9WG45 whole entry): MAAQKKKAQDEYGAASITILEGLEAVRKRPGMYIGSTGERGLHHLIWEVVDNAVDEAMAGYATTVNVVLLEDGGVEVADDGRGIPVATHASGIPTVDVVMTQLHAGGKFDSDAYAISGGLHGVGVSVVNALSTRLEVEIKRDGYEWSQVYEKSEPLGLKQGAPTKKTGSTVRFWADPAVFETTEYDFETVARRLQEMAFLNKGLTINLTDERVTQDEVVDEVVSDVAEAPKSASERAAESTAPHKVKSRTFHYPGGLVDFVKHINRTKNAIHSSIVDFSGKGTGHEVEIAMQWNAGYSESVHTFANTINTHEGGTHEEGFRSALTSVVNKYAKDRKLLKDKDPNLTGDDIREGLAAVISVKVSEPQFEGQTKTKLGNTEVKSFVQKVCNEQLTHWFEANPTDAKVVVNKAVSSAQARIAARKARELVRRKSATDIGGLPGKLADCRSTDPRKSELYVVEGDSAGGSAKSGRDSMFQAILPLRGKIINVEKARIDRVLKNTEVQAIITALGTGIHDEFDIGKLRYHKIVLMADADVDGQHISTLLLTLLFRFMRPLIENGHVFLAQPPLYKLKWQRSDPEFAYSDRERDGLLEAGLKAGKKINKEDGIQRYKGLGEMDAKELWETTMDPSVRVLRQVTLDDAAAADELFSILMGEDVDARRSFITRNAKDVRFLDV
Sequence of DNA gyrase subunit A/DNA gyrase subunit B (P9WG47 whole entry): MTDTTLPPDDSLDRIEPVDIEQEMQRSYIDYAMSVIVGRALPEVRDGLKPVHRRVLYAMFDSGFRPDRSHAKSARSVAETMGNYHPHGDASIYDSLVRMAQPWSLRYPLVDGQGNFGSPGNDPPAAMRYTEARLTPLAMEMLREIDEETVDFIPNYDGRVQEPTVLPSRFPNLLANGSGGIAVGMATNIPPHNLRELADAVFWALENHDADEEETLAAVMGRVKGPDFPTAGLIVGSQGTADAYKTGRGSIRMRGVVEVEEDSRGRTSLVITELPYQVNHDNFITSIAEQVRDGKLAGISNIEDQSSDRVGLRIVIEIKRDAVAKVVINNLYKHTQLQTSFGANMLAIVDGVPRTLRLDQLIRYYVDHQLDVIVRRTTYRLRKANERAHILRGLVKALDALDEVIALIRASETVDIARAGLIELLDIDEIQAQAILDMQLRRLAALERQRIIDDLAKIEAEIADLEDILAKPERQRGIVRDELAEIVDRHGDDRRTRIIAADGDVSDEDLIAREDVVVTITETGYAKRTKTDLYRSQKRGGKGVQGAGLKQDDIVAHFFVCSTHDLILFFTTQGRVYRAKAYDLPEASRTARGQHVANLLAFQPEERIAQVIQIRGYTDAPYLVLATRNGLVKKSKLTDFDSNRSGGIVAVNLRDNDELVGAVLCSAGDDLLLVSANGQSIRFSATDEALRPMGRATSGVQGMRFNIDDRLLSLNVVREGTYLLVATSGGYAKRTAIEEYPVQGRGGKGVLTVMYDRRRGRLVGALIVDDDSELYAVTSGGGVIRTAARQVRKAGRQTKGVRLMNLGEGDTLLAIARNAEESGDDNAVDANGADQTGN

[7] = biological target: DNA gyrase subunit B (Mycobacterium smegmatis) (UniProt P0C559); test: Inhibition of Mycobacterium smegmatis GyrB by ATPase assay; conditions: Mycolicibacterium smegmatis
Sequence of DNA gyrase subunit B (Mycobacterium smegmatis) (P0C559 2-675 limits assumed): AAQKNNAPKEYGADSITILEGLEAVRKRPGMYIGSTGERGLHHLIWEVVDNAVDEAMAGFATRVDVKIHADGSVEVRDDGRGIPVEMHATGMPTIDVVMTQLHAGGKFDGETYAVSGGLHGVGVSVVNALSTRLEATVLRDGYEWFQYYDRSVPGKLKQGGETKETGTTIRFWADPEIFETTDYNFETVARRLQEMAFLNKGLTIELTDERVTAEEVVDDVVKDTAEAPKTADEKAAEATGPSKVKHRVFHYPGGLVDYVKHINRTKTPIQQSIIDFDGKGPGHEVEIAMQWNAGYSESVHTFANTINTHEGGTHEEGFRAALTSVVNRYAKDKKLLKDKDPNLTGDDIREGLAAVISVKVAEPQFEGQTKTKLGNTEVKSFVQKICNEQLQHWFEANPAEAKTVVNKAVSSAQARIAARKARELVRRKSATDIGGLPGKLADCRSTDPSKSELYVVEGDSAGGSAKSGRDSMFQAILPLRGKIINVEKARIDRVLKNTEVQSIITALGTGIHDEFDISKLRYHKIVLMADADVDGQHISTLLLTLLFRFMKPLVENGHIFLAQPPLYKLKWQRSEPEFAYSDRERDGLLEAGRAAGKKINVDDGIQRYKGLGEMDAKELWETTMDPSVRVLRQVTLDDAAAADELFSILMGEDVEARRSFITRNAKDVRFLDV

Sequence of DNA gyrase (Staphylococcus aureus) (P0A0K8 2-644 limits assumed): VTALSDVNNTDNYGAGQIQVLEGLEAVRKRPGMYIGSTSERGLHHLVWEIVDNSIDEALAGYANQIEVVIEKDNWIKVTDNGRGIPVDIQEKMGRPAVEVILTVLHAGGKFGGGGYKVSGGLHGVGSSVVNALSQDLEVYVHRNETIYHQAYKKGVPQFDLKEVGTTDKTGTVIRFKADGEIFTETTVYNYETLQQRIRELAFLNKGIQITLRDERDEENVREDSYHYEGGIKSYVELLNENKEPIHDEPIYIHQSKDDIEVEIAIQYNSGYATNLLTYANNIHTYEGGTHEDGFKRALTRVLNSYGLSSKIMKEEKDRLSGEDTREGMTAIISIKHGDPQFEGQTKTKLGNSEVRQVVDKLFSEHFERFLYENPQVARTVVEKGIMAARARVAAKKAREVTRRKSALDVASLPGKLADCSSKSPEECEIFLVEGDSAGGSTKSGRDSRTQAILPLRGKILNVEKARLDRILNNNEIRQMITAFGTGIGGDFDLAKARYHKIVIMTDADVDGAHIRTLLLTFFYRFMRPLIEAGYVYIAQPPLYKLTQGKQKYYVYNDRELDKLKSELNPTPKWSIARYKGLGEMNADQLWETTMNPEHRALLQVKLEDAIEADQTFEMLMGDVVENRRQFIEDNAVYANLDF
Sequence of DNA gyrase (Staphylococcus aureus) (P20831 whole entry partner): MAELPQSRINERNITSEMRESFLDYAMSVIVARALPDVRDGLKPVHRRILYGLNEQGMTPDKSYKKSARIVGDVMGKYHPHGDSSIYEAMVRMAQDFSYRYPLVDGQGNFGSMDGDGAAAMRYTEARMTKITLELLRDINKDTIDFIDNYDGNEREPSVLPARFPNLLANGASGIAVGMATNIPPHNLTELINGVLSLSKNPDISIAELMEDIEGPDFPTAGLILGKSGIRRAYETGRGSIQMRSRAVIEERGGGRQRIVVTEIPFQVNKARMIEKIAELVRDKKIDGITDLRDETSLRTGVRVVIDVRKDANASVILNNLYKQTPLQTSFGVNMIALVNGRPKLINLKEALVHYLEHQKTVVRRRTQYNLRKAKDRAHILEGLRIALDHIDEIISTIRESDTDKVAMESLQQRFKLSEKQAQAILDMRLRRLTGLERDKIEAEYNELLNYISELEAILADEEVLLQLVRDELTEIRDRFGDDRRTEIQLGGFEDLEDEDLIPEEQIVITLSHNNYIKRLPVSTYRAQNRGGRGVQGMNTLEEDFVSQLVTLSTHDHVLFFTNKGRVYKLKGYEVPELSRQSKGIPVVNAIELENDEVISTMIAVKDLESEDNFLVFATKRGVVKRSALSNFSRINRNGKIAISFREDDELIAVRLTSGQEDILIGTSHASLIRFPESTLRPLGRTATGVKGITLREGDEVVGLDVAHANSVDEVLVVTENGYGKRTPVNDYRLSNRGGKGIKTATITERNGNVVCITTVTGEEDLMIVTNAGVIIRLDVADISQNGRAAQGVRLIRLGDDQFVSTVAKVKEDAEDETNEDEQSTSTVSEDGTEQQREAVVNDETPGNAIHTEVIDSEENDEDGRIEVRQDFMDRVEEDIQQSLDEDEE

Structure (SMILES) | inhibition [1] | inhibition at 72 h, 50 µM [2] | MIC [3] | inhibition (Escherichia coli) | inhibition [4] | inhibition [5] | IC50 [6] | inhibition [7]
O=[N+]([O-])c1ccc(NC(=S)Nc2ccc(Nc3c4ccccc4nc4ccccc34)cc2)cc1 | inactive | 20.8% | 13.4 µM (≈ 6.25 µg/mL) | inactive | inactive | inactive | 13.1 µM | inactive
O=C(Nc1ccc(Cl)cc1)Nc1ccc(Nc2c3ccccc3nc3ccc(Cl)cc23)cc1 | inactive | 17.1% | 13.2 µM (≈ 6.25 µg/mL) | inactive | inactive | inactive | 11.8 µM | inactive
Cc1ccc(S(=O)(=O)Nc2ccc(Nc3c4ccccc4nc4ccc(Cl)cc34)cc2)cc1 | inactive | 38.5% | > 52.8 µM | inactive | inactive | inactive | 22.8 µM | inactive
COc1c(N2C[C@@H]3CCCN[C@@H]3C2)c(F)cc2c(=O)c(C(=O)O)cn(C3CC3)c12 [MOXIFLOXACIN] | – | 1.26% | 1.26 µM (≈ 0.506 µg/mL) | – | – | – | – | –
Cc1ccc2nc3ccccc3c(Nc3ccc(NS(=O)(=O)c4ccccc4)cc3)c2c1 | inactive | 39.6% | 28.4 µM (≈ 12.5 µg/mL) | inactive | inactive | inactive | 5.86 µM | inactive
Cc1ccc(S(=O)(=O)Nc2ccc(Nc3c4ccccc4nc4ccc(C)cc34)cc2)cc1 | inactive | 27.8% | 27.6 µM (≈ 12.5 µg/mL) | inactive | inactive | inactive | 9.8 µM | inactive
O=C(Nc1ccc(Cl)cc1)Nc1ccc(Nc2c3ccccc3nc3ccccc23)cc1 | inactive | 26.2% | 28.5 µM (≈ 12.5 µg/mL) | inactive | inactive | inactive | 10.4 µM | inactive
O=[N+]([O-])c1ccc(NC(=S)Nc2ccc(Nc3c4ccccc4nc4ccc(Cl)cc34)cc2)cc1 | inactive | 30.4% | > 50 µM | inactive | inactive | inactive | 28.8 µM | inactive
S=C(Nc1ccc(Cl)cc1)Nc1ccc(Nc2c3ccccc3nc3ccc(Cl)cc23)cc1 | inactive | 6.7% | > 51.1 µM | inactive | inactive | inactive | 31.5 µM | inactive
CO[C@H]1/C=C/O[C@@]2(C)Oc3c(C)c(O)c4c(O)c(c(/C=N/N5CCN(C)CC5)c(O)c4c3C2=O)NC(=O)/C(C)=C\C=C\[C@H](C)[C@H](O)[C@@H](C)[C@@H](O)[C@@H](C)[C@H](OC(C)=O)[C@@H]1C [RIFAMPIN] | – | – | 0.23 µM (≈ 0.189 µg/mL) | – | – | – | > 50 µM | –
CO[C@@H]1[C@@H](OC(N)=O)[C@@H](O)[C@H](Oc2ccc3c(O)c(NC(=O)c4ccc(O)c(CC=C(C)C)c4)c(=O)oc3c2C)OC1(C)C [NOVOBIOCIN] | – | – | > 50 µM | – | – | – | – | –
Cc1ccc(NC(=O)Nc2ccc(Nc3c4ccccc4nc4ccc(Cl)cc34)cc2)cc1 | inactive | 29.2% | 13.8 µM (≈ 6.25 µg/mL) | inactive | inactive | inactive | 12.5 µM | inactive
S=C(Nc1ccccc1)Nc1ccc(Nc2c3ccccc3nc3ccc(Cl)cc23)cc1 | inactive | 11.7% | 27.5 µM (≈ 12.5 µg/mL) | inactive | inactive | inactive | 29.3 µM | inactive
NNC(=O)c1ccncc1 [ISONIAZID] | – | – | 0.66 µM (≈ 0.0905 µg/mL) | – | – | – | > 50 µM | –
